Laboratory results reported in ChEMBL document CHEMBL3526063, “Metabolism and pharmacokinetics of JM6 in mice: JM6 is not a prodrug for Ro-61-8048” (Drug Metab Dispos, 2012).

Key:
[1] = target: Kynurenine 3-monooxygenase (Homo sapiens, UniProt O15229); assay: Inhibition of human KMO assessed as 3-hydroxykynurenine formation preincubated for 5 mins using 100 uM kynurenine as substrate by LC-MS/MS analysis
Summary of the method: (§1)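 Liver mitochondrial KMO preparation (mouse C57 BL/6J, rat Wistar, human) at 0.3 mg protein/mL in 100 mM potassium phosphate pH 7.4 with 200 µM NADPH, 0.4 U/mL G6PDH, 3 mM glucose 6-phosphate. Compound pre-incubated 5 min at 25°C, then 100 µM kynurenine added; 40 min (rodent) or 60 min (human). Stopped with TCA; 3-hydroxykynurenine by LC-MS/MS. IC50 from 8-point 3-fold dilutions (top 3 or 30 µM), triplicates, n≥2 runs.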

[2] = target: Kynurenine 3-monooxygenase (Rattus norvegicus, UniProt O88867); assay: Inhibition of Wistar rat KMO assessed as 3-hydroxykynurenine formation preincubated for 5 mins using 100 uM kynurenine as substrate by LC-MS/MS analysis; summary of the method: as §1
Chain of Kynurenine 3-monooxygenase (Rattus norvegicus, UniProt O88867) (O88867 whole entry): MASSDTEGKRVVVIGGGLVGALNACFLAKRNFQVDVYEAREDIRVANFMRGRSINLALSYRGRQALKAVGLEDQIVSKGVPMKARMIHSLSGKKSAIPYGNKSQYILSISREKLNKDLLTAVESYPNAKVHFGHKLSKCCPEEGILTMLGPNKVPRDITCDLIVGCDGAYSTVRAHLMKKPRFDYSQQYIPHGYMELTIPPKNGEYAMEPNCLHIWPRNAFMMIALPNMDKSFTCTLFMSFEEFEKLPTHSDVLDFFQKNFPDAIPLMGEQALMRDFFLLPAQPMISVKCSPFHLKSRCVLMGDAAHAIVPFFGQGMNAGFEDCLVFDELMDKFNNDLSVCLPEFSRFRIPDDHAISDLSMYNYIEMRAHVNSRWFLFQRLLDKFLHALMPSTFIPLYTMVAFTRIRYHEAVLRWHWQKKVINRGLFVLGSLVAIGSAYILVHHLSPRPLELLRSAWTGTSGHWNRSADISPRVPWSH

[3] = target: Kynurenine 3-monooxygenase (Mus musculus, UniProt Q91WN4); assay: Inhibition of C57BL/6J mouse KMO assessed as 3-hydroxykynurenine formation preincubated for 5 mins using 100 uM kynurenine as substrate by LC-MS/MS analysis; summary of the method: as §1
Chain of Kynurenine 3-monooxygenase (Mus musculus, UniProt Q91WN4) (Q91WN4 whole entry): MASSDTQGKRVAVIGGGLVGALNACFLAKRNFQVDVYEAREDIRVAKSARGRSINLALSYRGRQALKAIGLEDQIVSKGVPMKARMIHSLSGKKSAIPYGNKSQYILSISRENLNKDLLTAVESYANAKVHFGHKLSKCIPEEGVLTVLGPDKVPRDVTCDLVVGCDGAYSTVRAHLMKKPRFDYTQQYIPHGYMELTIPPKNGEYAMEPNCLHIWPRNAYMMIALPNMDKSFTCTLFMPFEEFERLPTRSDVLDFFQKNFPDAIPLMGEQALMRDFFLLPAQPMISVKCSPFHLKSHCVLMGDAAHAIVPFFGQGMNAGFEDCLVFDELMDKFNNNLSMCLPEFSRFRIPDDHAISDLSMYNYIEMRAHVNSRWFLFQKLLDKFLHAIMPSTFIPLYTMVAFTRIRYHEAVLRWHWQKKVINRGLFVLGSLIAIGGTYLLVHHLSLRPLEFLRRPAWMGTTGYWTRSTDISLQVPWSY

Chain of Kynurenine 3-monooxygenase (Homo sapiens, UniProt O15229) (O15229 whole entry): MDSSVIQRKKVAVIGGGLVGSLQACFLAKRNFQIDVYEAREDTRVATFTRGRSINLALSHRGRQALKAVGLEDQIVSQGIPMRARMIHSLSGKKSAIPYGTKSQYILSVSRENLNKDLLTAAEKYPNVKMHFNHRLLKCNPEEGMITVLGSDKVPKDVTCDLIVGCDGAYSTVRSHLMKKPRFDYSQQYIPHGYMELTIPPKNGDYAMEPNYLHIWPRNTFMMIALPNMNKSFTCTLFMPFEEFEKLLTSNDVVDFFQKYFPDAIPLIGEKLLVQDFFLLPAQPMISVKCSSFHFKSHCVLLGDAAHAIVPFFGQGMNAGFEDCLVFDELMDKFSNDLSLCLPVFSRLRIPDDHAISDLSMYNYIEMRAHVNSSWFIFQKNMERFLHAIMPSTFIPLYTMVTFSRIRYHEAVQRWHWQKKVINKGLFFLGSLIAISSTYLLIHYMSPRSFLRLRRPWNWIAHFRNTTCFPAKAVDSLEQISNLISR

IC50 [1] | IC50 [2] | IC50 [3] | SMILES
39 µM | 11 µM | 22 µM | COc1ccc(S(=O)(=O)Nc2nc(-c3cccc([N+](=O)[O-])c3)c(CO)s2)cc1OC
17 µM | 10 µM | 27 µM | COc1ccc(S(=O)(=O)Nc2nc(-c3cccc([N+](=O)[O-])c3)c(CN)s2)cc1OC
